Laboratory results from article PMC6401406 (Theranostics, 2019).
Read-outs that look alike come from different tables or passages of the source.

Columns and labels:
[1] = cited from earlier work
[2] = format: in vivo, Sprague-Dawley rats; details: for Tmax: male, Sprague-Dawley, rat, iv, 30 mg/kg
Outline: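 Male 8-week-old Sprague-Dawley rats were acclimated ≥1 week, fasted 12 h, then given a single i.v. 30 mg kg-1 dose. Lung, liver, kidney, spleen, heart and heparinized plasma were collected at 0, 10, 30, 60, 120 and 240 min. Organs were saline-washed and stored at -80 °C. Sections underwent MALDI MSI with internal-standard correction; homogenates underwent LC-MS/MS. Identity was confirmed by accurate mass and tandem MS. Mean ± SD, three animals.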

[3] = cited from earlier work; remark: listed apart in the source

| Compound | Half-life (t1/2) in blood versus heart ([1]; after i.v. administration) | Uptake efficiency in spleen versus other tissues [1] | Tmax in spleen ([1]; post-dose, spleen) [min] | Tmax ([2]; kidney) [min] | Tmax ([2]; liver) [min] | Tmax ([2]; lung) [min] | Distribution within kidney ([2]; rat kidney, 60 min post-dose, 3D MALDI imaging) | Relatively non-toxic dose [3] | Time of maximum concentration of demethylated metabolite in liver ([2]; rat liver after i.v. tetrandrine 30 mg kg^-1) [h] | Detection of metabolite in liver tissue ([2]; rat liver after i.v. tetrandrine, MALDI MSI, accurate mass and tandem MS) |
| --- | --- | --- | --- | --- | --- | --- | --- | --- | --- | --- |
| COc1ccc2cc1Oc1ccc(cc1)C[C@H]1c3cc(c(OC)cc3CCN1C)Oc1c(OC)c(OC)cc3c1[C@H](C2)N(C)CC3 [tetrandrine, Tetrandrine] | generally similar | higher in spleen than other tissues | 270 | 30 | 120 | 10 | mainly distributed in the cortex of kidney | up to 90 mg kg^-1 body weight |  |  |
| demethylated tetrandrine |  |  |  |  |  |  |  |  | 4 | detected |
